{"source": "paper PMC3034256", "about": "(Chemistry & biology, 2011)", "tested_on": "macrophage progenitor cells expressing MIEG3, wild-type SHP2, or SHP2/E76K", "test": "GM-CSF induced ERK1/2 activation in macrophage progenitors", "type": "cell-based", "details": "2 µM for 2 hours, GM-CSF 50 ng/mL for 60 minutes", "in_short": "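Bone marrow low-density mononuclear cells were transduced (empty vector, wild-type SHP2 or SHP2/E76K), EGFP-sorted and grown 5 days in M-CSF 100 ng/mL to give macrophage progenitors. These were serum- and growth factor-starved 16 h, pretreated 2 h with DMSO or 2 µM test compound, then left unstimulated or given GM-CSF 50 ng/mL for 60 min. Extracts were immunoblotted for phospho-ERK1/2 and total ERK1/2.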"}
{"smiles": "C=C/C(=C/C(=O)C[C@H](C)C[C@@H](C)CC[C@H](O)[C@H](C)C(=O)C[C@@H](O)[C@H](C)[C@@H](C)OC(=O)C[C@@H](O)C1=C(C)C(=O)OC1=O)CC", "note": "[TTN, tautomycetin]", "values": [{"measurement": "effect on ERK1/2 hyperactivation in SHP2/E76K-expressing cells", "value": "effectively inhibited"}, {"measurement": "effect on GM-CSF induced ERK1/2 activation", "value": "abrogated"}]}
